Reference: ChEMBL document CHEMBL1125678, “Quinazolineacetic acids and related analogues as aldose reductase inhibitors” (J Med Chem, 1991)

Assays:
[1] = molecular target: Aldo-keto reductase family 1 member B1 (Bos taurus) (UniProt P16116); assay: In vitro inhibition of aldose reductase in partially purified bovine lens preparation at a concentration of 4*10e -8M.
How it was run: (§1)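 Enzyme from bovine lens, partially purified by the cited method with the final chromatographic step omitted. DL-Glyceraldehyde was the substrate. Test compounds were run in duplicate at 1×10⁻⁵, 1×10⁻⁶, 1×10⁻⁷ or 4×10⁻⁸ M. Values are % inhibition of enzymatic activity.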

Rattus norvegicus [2] = assay: In vivo inhibition of galactitol accumulation in the diaphragm of rats fed 20% galactose for 4 day at 102 mg/kg/day dose; format: functional
How it was run: (§2)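 Male Sprague-Dawley rats (50–70 g) in groups of six were fed chow with 20% (w/w) galactose. Controls received 20% glucose instead. Test compound was mixed into the diet, and dose was calculated from actual food intake. Rats were killed by decapitation after 4 days. Result is % lowering of tissue galactitol versus galactose-fed controls, as the mean of six animals, compared by Dunnett's multiple comparison.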

Rattus norvegicus [3] = assay: (§3) In vivo inhibition of galactitol accumulation in the sciatic nerve of rats fed 20% galactose for 4 day at 95 mg/kg/day dose; NS= No Significant inhibition of polyol accumulation; format: functional, organism-based
[4] = molecular target: Aldo-keto reductase family 1 member B1 (Bos taurus) (UniProt P16116); assay: In vitro inhibition of aldose reductase in partially purified bovine lens preparation at a concentration of 10e -7M.; how it was run: as §1
Rattus norvegicus [5] = assay: In vivo inhibition of galactitol accumulation in the sciatic nerve of rats fed 20% galactose for 4 day at 99 mg/kg/day dose; NS = No Significant inhibition of polyol accumulation; format: functional, organism-based
Rattus norvegicus [6] = assay: In vivo inhibition of galactitol accumulation in the diaphragm of rats fed 20% galactose for 4 day at 99 mg/kg/day dose; NS = No Significant inhibition of polyol accumulation; format: functional, organism-based; how it was run: as §2
[7] = molecular target: Aldo-keto reductase family 1 member B1 (Bos taurus) (UniProt P16116); assay: in vitro inhibition of aldose reductase in partially purified bovine lens preparation at a concentration of 10e -6M.
Rattus norvegicus [8] = assay: In vivo inhibition of galactitol accumulation in the diaphragm of rats fed 20% galactose for 4 day at 101 mg/kg/day dose; format: functional; how it was run: as §2
Rattus norvegicus [9] = assay: as §3; format: functional, organism-based; remark: listed apart in the source
[10] = molecular target: Aldo-keto reductase family 1 member B1 (Bos taurus) (UniProt P16116); assay: In vitro inhibition of aldose reductase in partially purified bovine lens preparation at a concentration of 10e-6 M.; how it was run: as §1
Rattus norvegicus [11] = assay: In vivo inhibition of galactitol accumulation in the sciatic nerve of rats fed 20% galactose for 4 day at 101 mg/kg/day dose; NS = No Significant inhibition of polyol accumulation; format: functional, organism-based; how it was run: as §2
Rattus norvegicus [12] = assay: In vivo inhibition of galactitol accumulation in the diaphragm of rats fed 20% galactose for 4 day at 101 mg/kg/day dose; NS = No Significant inhibition of polyol accumulation; format: functional, organism-based; how it was run: as §2
Rattus norvegicus [13] = assay: In vivo inhibition of galactitol accumulation in the diaphragm of rats fed 20% galactose for 4 day at 95 mg/kg/day dose; format: functional; how it was run: as §2
Rattus norvegicus [14] = assay: In vivo inhibition of galactitol accumulation in the sciatic nerve of rats fed 20% galactose for 4 day at 95 mg/kg/day dose; format: functional
[15] = molecular target: Aldo-keto reductase family 1 member B1 (Bos taurus) (UniProt P16116); assay: In vitro inhibition of Aldose reductase in partially purified bovine lens preparation at a concentration of 10e -7M.; how it was run: as §1
[16] = molecular target: Aldo-keto reductase family 1 member B1 (Bos taurus) (UniProt P16116); assay: In vitro inhibition of Aldose reductase in partially purified bovine lens preparation at a concentration of 4*10e -8M.; how it was run: as §1
Rattus norvegicus [17] = assay: In vivo inhibition of galactitol accumulation in the sciatic nerve of rats fed 20% galactose for 4 day at 96 mg/kg/day dose; format: functional
Rattus norvegicus [18] = assay: In vivo inhibition of galactitol accumulation in the diaphragm of rats fed 20% galactose for 4 day at 96 mg/kg/day dose; format: functional; how it was run: as §2
Rattus norvegicus [19] = assay: In vivo inhibition of galactitol accumulation in the sciatic nerve of rats fed 20% galactose for 4 day at 70 mg/kg/day dose; format: functional; how it was run: as §2
Rattus norvegicus [20] = assay: In vivo inhibition of galactitol accumulation in the diaphragm of rats fed 20% galactose for 4 day at 70 mg/kg/day dose; format: functional; how it was run: as §2
[21] = molecular target: Aldo-keto reductase family 1 member B1 (Bos taurus) (UniProt P16116); assay: in vitro inhibition of Aldose reductase in partially purified bovine lens preparation at a concentration of 10e-6 M.
Rattus norvegicus [22] = assay: In vivo inhibition of galactitol accumulation in the sciatic nerve of rats fed 20% galactose for 4 day at 96 mg/kg/day dose; NS = No Significant inhibition of polyol accumulation; format: functional, organism-based
Rattus norvegicus [23] = assay: In vivo inhibition of galactitol accumulation in the diaphragm of rats fed 20% galactose for 4 day at 100 mg/kg/day dose; format: functional; how it was run: as §2
Rattus norvegicus [24] = assay: In vivo inhibition of galactitol accumulation in the sciatic nerve of rats fed 20% galactose for 4 day at 100 mg/kg/day dose; format: functional; how it was run: as §2
[25] = molecular target: Aldo-keto reductase family 1 member B1 (Bos taurus) (UniProt P16116); assay: In vitro inhibition of aldose reductase in partially purified bovine lens preparation at a concentration of 10e -5M.; details: in the assay text read “10e -6M” for “10e -5M”; how it was run: as §1
Rattus norvegicus [26] = assay: In vivo inhibition of galactitol accumulation in the sciatic nerve of rats fed 20% galactose for 4 day at 91 mg/kg/day dose; NS = No Significant inhibition of polyol accumulation; format: functional, organism-based; how it was run: as §2
Rattus norvegicus [27] = assay: In vivo inhibition of galactitol accumulation in the diaphragm of rats fed 20% galactose for 4 day at 91 mg/kg/day dose; NS = No Significant inhibition of polyol accumulation; format: functional, organism-based; how it was run: as §2
Rattus norvegicus [28] = assay: In vivo inhibition of galactitol accumulation in the sciatic nerve of rats fed 20% galactose for 4 day at 94 mg/kg/day dose; NS = No Significant inhibition of polyol accumulation; format: functional, organism-based
Rattus norvegicus [29] = assay: In vivo inhibition of galactitol accumulation in the diaphragm of rats fed 20% galactose for 4 day at 94 mg/kg/day dose; NS = No Significant inhibition of polyol accumulation; format: functional, organism-based; how it was run: as §2

COc1ccc(Cn2c(=O)n(CC(=O)O)c(=O)c3cc(Br)ccc32)cc1Br
inhibition [1]: 32%
Lowering (Rattus norvegicus [2]): 24%
Lowering (Rattus norvegicus [3]): Not significant

Cc1c(C)n(Cc2ccc(Cl)c(Cl)c2)c(=O)n(CC(=O)O)c1=O
inhibition [4]: 39%
inhibition [1]: 28%
Lowering (Rattus norvegicus [5]): Not significant
Lowering (Rattus norvegicus [6]): Not significant
inhibition [7]: 83%

O=C(O)CN1CN(Cc2ccc(Cl)c(Cl)c2)C(=O)c2cc(Cl)ccc21
inhibition [4]: 87%
inhibition [1]: 54%
Lowering (Rattus norvegicus [3]): Not significant
Lowering (Rattus norvegicus [8]): 29%

C=CCn1c(=O)n(CC(=O)O)c(=O)c2cc(Br)ccc21
Lowering (Rattus norvegicus [3]): Not significant
Lowering (Rattus norvegicus [9]): Not significant
inhibition [7]: 31%

O=C(O)Cn1c(=O)c2cc(Br)ccc2n(Cc2ccc(F)c(F)c2)c1=O
inhibition [4]: 30%
inhibition [1]: 20%
Lowering (Rattus norvegicus [2]): 40%
Lowering (Rattus norvegicus [3]): Not significant

O=C(O)CN1C(=O)c2cc(Cl)ccc2N(Cc2ccc(Br)cc2F)[S+]1[O-] (stereo not given)
inhibition [4]: 21%
inhibition [1]: 8%
Lowering (Rattus norvegicus [3]): Not significant
Lowering (Rattus norvegicus [9]): Not significant

CCc1nc2ccc(Br)cc2c(=O)n1CC(=O)O
inhibition [4]: 13%
inhibition [10]: 57%
Lowering (Rattus norvegicus [11]): Not significant
Lowering (Rattus norvegicus [12]): Not significant

O=C(O)Cn1c(=O)c2cc(Cl)ccc2n(Cc2ccc(Cl)c(Cl)c2)c1=O
inhibition [4]: 71%
inhibition [1]: 29%
Lowering (Rattus norvegicus [13]): 83%
Lowering (Rattus norvegicus [14]): 72%

O=C(O)Cn1c2ccc(Cl)cc2c(=O)n1Cc1ccc(Cl)c(Cl)c1
inhibition [4]: 63%
inhibition [1]: 34%
Lowering (Rattus norvegicus [11]): Not significant
Lowering (Rattus norvegicus [12]): Not significant

O=C(O)Cn1c(=O)c2cc(Br)ccc2n(C(=O)c2ccccc2)c1=O
Lowering (Rattus norvegicus [3]): Not significant
Lowering (Rattus norvegicus [9]): Not significant
inhibition [7]: 46%

O=C(O)Cn1c(=O)c2cc(Br)ccc2n(Cc2ccc(C(F)(F)F)cc2)c1=O
Lowering (Rattus norvegicus [3]): Not significant
Lowering (Rattus norvegicus [9]): Not significant
inhibition [7]: 54%

O=C(O)Cn1c2ccccc2c(=O)n1Cc1ccc(Br)cc1F
inhibition [15]: 42%
inhibition [16]: 28%
Lowering (Rattus norvegicus [17]): 25%
Lowering (Rattus norvegicus [18]): 51%

O=C(O)Cn1c(=O)n(Cc2ccc(Cl)c(Cl)c2)c(=S)c2cc(Cl)ccc21
inhibition [4]: 89%
inhibition [1]: 54%
Lowering (Rattus norvegicus [19]): 28%
Lowering (Rattus norvegicus [20]): 50%

O=C(O)Cn1c2ccc([N+](=O)[O-])cc2c(=O)n1Cc1ccc(Br)cc1F
inhibition [15]: 60%
inhibition [16]: 36%
Lowering (Rattus norvegicus [11]): Not significant
Lowering (Rattus norvegicus [8]): 22%

O=C(O)Cn1c(=O)c2ccccc2n1Cc1ccc(Br)cc1F
inhibition [21]: 40%
Lowering (Rattus norvegicus [22]): Not significant
Lowering (Rattus norvegicus [18]): 24%

COc1ccc(Cn2c(=O)n(CC(=O)O)c(=O)c3cc(Br)ccc32)cc1
inhibition [4]: 31%
inhibition [1]: 11%
Lowering (Rattus norvegicus [3]): Not significant
Lowering (Rattus norvegicus [9]): Not significant

O=C(O)Cn1c(=O)c2cc(Br)ccc2n(Cc2ccc(Br)cc2)c1=O
inhibition [4]: 59%
inhibition [1]: 39%
Lowering (Rattus norvegicus [23]): 36%
Lowering (Rattus norvegicus [24]): 24%

O=C(O)Cn1c(=O)c2cccc(F)c2n(Cc2ccc(Br)cc2F)c1=O
inhibition [4]: 77%
inhibition [1]: 53%
Lowering (Rattus norvegicus [13]): 70%
Lowering (Rattus norvegicus [14]): 49%

O=C(O)Cn1c(=O)[nH]c2ccc(Br)cc2c1=O
inhibition [25]: 64%

O=C(O)Cn1c(=O)c2ccccc2n(-c2ccccc2)c1=O
inhibition [25]: 45%

O=C(O)Cn1c(C(F)(F)F)nc2ccc(Br)cc2c1=O
inhibition [4]: 23%
inhibition [10]: 45%
Lowering (Rattus norvegicus [26]): Not significant
Lowering (Rattus norvegicus [27]): Not significant

O=C(O)Cn1c(=O)n(Cc2ccc(Cl)c(Cl)c2)c(=O)c2c3c(sc21)CCCC3
inhibition [4]: 89%
inhibition [1]: 63%
Lowering (Rattus norvegicus [5]): Not significant
Lowering (Rattus norvegicus [6]): Not significant

O=C(O)Cn1c(=O)c2cc(Br)ccc2n(CCc2ccccc2)c1=O
inhibition [25]: 34%
Lowering (Rattus norvegicus [3]): Not significant
Lowering (Rattus norvegicus [9]): Not significant

O=C(O)Cn1c(=O)c2ccc(Cl)cc2n(Cc2ccc(Br)cc2F)c1=O
inhibition [4]: 76%
inhibition [1]: 55%
Lowering (Rattus norvegicus [13]): 74%
Lowering (Rattus norvegicus [14]): 42%

Cc1nc2ccc(Br)cc2c(=S)n1CC(=O)O
inhibition [4]: 54%
inhibition [10]: 88%
Lowering (Rattus norvegicus [28]): Not significant
Lowering (Rattus norvegicus [29]): Not significant

COc1ccc2c(c1)c(=O)n(CC(=O)O)c(=O)n2Cc1ccc(Cl)c(Cl)c1
inhibition [4]: 85%
inhibition [1]: 49%
Lowering (Rattus norvegicus [23]): 70%
Lowering (Rattus norvegicus [24]): 63%

O=C(O)Cn1c(=O)c2cc(Br)ccc2n(Cc2ccc(Br)cc2F)c1=O
inhibition [15]: 83%
inhibition [16]: 71%
Lowering (Rattus norvegicus [17]): 60%
Lowering (Rattus norvegicus [18]): 76%

O=C(O)Cn1c(=O)c2cc(Cl)ccc2n(Cc2ccc(Br)cc2F)c1=S
inhibition [4]: 70%
inhibition [1]: 24%
Lowering (Rattus norvegicus [19]): 39%
Lowering (Rattus norvegicus [20]): 60%

O=C(O)Cn1c(=O)c2c(Cl)cccc2n(Cc2ccc(Br)cc2F)c1=O
inhibition [4]: 70%
inhibition [1]: 33%
Lowering (Rattus norvegicus [13]): 46%
Lowering (Rattus norvegicus [3]): Not significant

O=C(O)Cn1c(=O)c2cc([N+](=O)[O-])ccc2n(Cc2ccc(Br)cc2F)c1=O
inhibition [4]: 71%
inhibition [1]: 38%
Lowering (Rattus norvegicus [3]): Not significant
Lowering (Rattus norvegicus [9]): Not significant

Cn1c(=O)n(CC(=O)O)c(=O)c2cc(Cl)ccc21
inhibition [25]: 60%
